A selection: hits, their analogues and other compounds. The true share with any hit is near 4.9%.
NF-kB expr up: activators of NF-kB expression in neurons, primary screen, cell-based, HTS; human neuronal cells, NF-kB reporter expression; active compounds read high; fold change at 12.5 µM; 190,000 compounds, 1.6% hits; in the data active = fold change above about 3.3
STAT3 blocker: IL-6 driven STAT3 reporter inhibitors, primary screen, U3A cells, luciferase, luminescence, MLSCN library; IL-6 STAT3-luciferase reporter; host cell line lacks STAT1; inhibition, % at 5.5 µM; 190,000 compounds, 0.89% hits;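 active = inhibition above the mean inhibition across all screened compounds plus 3 SD, cut at about 44% in these data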;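 also: 0% = DMSO only wells and 100% = 100 µM nifuroxazide control wells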
STAT1 inh: STAT1 signaling inhibitors, primary screen, cell-based, HTS, luciferase reporter. NIH 3T3 STAT1-luciferase reporter, IFN-gamma, luminescence. inhibition, % at 5.5 µM. 200,000 compounds, 0.35% hits. AID 920, 2007;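 active = inhibition above a set limit, the mean inhibition across all tested compounds plus 3 SD, cut at about 34% in these data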;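 also: 0% = IFN-gamma with DMSO and 100% = IFN-gamma with 300 µM nifuroxazide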
STAT1 activator: STAT1 signaling activators, primary screen, cell-based, HTS, luciferase reporter; activation (% of control), % at 5.5 µM; 200,000 compounds, 2.6% hits; NIH 3T3 STAT1-luciferase reporter, IFN-gamma, luminescence; 100% = IFN-gamma alone, no compound;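 active = activation above the screen-wide mean activation plus 3 SD, cut at about 130% in these data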;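 also: raw ratio to IFN-gamma control signal so 100% means no change and 0% no light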
STAT3 act: IL-6 driven STAT3 reporter potentiators, primary screen, U3A cells, luciferase, luminescence, MLSCN library; IL-6 STAT3-luciferase reporter; 100% = signal with IL-6 EC80 alone; activation (% of control), % at 5.6 µM; 190,000 compounds, 0.91% hits; AID 871, 2007;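 active = activation above the screen-wide mean of compound activation plus 3 SD, cut at about 130% in these data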;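 also: 0% = background luminescence of wells with medium and substrate only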
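Material: human U3A cells carrying STAT3-luciferase construct. Measured by: reporter luminescence signal. Timing: compound 1 h, then IL-6 6 h at 37 °C.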
APP 5'UTR act: activators of APP 5'UTR luciferase reporter, primary screen, SH-SY5Y cells; activation, % at 2 µM; 190,000 compounds, 1% hits; SH-SY5Y APP 5'UTR luciferase reporter, luminescence; zero percent = DMSO vehicle wells;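 active = activation above a set limit, based on mean plus 3 SD of controls, cut at about 140% in these data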
STAT1 activ conf: STAT1 signaling activators, confirmation, cell-based, HTS, luciferase reporter. 1,200 compounds, 97% hits. NIH 3T3 STAT1-luciferase reporter, IFN-gamma potentiation, luminescence; 100% = IFN-gamma EC80 alone, no compound. shares compounds with STAT1 activator. AID 1262, 2008. activation (% of control), % at 5.7 µM;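 active = activation above a set limit carried over from the earlier primary STAT1 screen, cut at about 140% in these data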;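 also: simple ratio to median IFN-gamma plus DMSO wells so 0% means no light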
NFkB act STAT1ct: NF-kB reporter activators, TNF-alpha stimulated, counter-screen for STAT1 activator project, cell-based, HEK293T, luciferase luminescence. shares compounds with STAT1 activator. 100% = TNF-alpha with vehicle only. activation (% of control), % at 5.7 µM. 1,200 compounds, 43% hits;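 active = activation above the mean of solvent-only control wells plus 3 SD, set per campaign, cut at about 130% in these data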;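 also: TNF-alpha given at a submaximal dose yielding about 80% of full reporter signal; values are well signal over median control so 100% means no change and 0% no light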
STAT3 act 2: STAT3 reporter activation by STAT1 hits, confirmation, counter-screen for STAT1 activator project, U3A cells, luciferase, luminescence | AID 1316, 2008 | activation (% of control), % at 5.7 µM | 1,200 compounds, 46% hits | shares compounds with STAT1 activator | IL-6; cells lack STAT1; 100 = IL-6 alone, no compound effect;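 active = activation above the solvent-only control well mean plus 3 SD, set per plate batch, cut at about 110% in these data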;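 also: 0% = no luminescence and 100% = median IL-6 plus DMSO wells; higher means more STAT3 reporter activation so hits are non-selective activators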
* marks the source's active call; other numbers are inactive results; · = no result shown.

SMILES	NF-kB expr up	STAT3 blocker	STAT1 inh	STAT1 activator	STAT3 act	APP 5'UTR act	STAT1 activ conf	NFkB act STAT1ct	STAT3 act 2
COc1ccc(OC)c(Cc2nnc(CCC(=O)NCc3ccsc3)o2)c1	1.84	-2.4	-14.4	111.4	104.0	38.7	·	·	·
CCCCNc1ncnc2c1cnn2-c1ccc(Cl)cc1	7.2*	-13.9	-60.8	158.0*	111.5	-33.5	249.2*	140.2*	105.7
CCCN(CCC)c1ncnc2c1cnn2-c1ccc(OC)cc1	2.08	24.7	-66.9	161.7*	78.2	136.8*	249.4*	145.1*	105.1
N=C1C(c2ccccc2)=C(O)CN1c1cccc(S(=O)(=O)Nc2cccc(C(F)(F)F)c2)c1	0.79	6.3	-9.2	108.3	97.6	-5.9	·	·	·
CC(C)(C)N=C1NN=C(c2cc3ccccc3o2)CS1	0.46	-5.8	-76.1	169.3*	100.5	130.6	207.2*	129.2	107.0
CN(/N=C/c1ccncc1)c1cnc2ccccc2n1	3.67*	-0.8	-55.8	152.8*	108.3	180.9*	195.4*	130.3	123.7*
CCS(=O)(=O)Nc1ccc(C2=NN(C(=O)c3ccco3)C(c3ccc(C)cc3)C2)cc1 (stereo unspecified)	0.39	31.7	8.0	92.8	81.9	-9.2	·	·	·
O=c1[nH]c2ccccc2nc1/C=C/c1ccccc1	2.63	-15.1	-71.3	161.6*	119.0	105.3	188.3*	127.8	121.3*
Cc1nn(-c2nnc(NC3CCCCC3)nn2)c(C)c1Br	2.78	-19.7	-72.2	163.8*	122.0	134.2	184.5*	132.8	121.7*
CC(=O)c1cccc(S(=O)(=O)NCC(c2ccco2)N2CCCCC2)c1 (stereo unspecified)	0.9	6.5	2.4	97.8	98.6	18.1	·	·	·
Cc1cc(C(F)(F)F)c(C#N)c(SCC(=O)Nc2nc3ccccc3s2)n1	0.77	-21.3	-59.7	152.4*	120.4	180.1*	260.9*	125.6	192.8*
N/C(=N\OC(=O)c1ccc2c(c1)OCO2)c1ccc(Cl)cc1	5.91*	-10.6	-59.0	152.7*	112.6	101.0	187.1*	129.9	102.5
Cc1cc(C(=O)NCC(=O)OCC(=O)N(C(C)C)C(C)C)ccc1[N+](=O)[O-]	1.04	6.2	1.0	99.1	99.2	2.6	·	·	·
COc1ccccc1N(CC(=O)NC(C)C)S(=O)(=O)c1cccs1	0.9	5.5	5.3	95.2	94.7	15.3	·	·	·
CC(C)C(=O)n1nc(-c2cccnc2)nc1NCc1ccc(F)cc1	1.1	20.0	6.4	93.3	91.5	1.6	·	·	·
N/C(=N\OC(=O)c1ccc2c(c1)OCO2)c1cccc([N+](=O)[O-])c1	3.21	-3.5	-60.6	153.4*	106.2	85.0	197.8*	126.4	117.8*
COC(=O)c1ccc2nc(NC(=O)CN3C(=O)CCC3=O)sc2c1	1.3	-11.0	-0.9	100.9	113.8	-4.2	·	·	·
CC(C)(C)C(=O)Nc1nc(-c2ccccc2)ns1	5.91*	10.8	-70.7	164.9*	93.5	144.5*	199.8*	129.0	109.6
N#CCOC(=O)C1CSC2(c3ccc(Br)cc3)CCC(=O)N12 (stereo unspecified)	1.16	-2.5	-1.5	103.1	106.5	7.3	·	·	·
COc1ccc(C(=O)C2CCCN(C3Cc4ccccc4C3)C2)c(OC)c1 (stereo unspecified)	0.83	2.7	7.1	92.4	100.7	13.5	·	·	·
Oc1csc(Cc2nc(-c3ccc(Br)cc3)cs2)n1	1.87	-15.3	-74.0	166.7*	126.9	50.0	177.0*	134.0*	123.5*
O=C(O)c1ccc(N/N=C/c2cccc(F)c2)cc1	5.03*	-11.6	-68.5	161.0*	109.8	123.7	202.8*	102.0	117.7*
CCCCCCNc1c([N+](=O)[O-])cc(C)cc1[N+](=O)[O-]	·	7.5	9.3	91.4	97.4	10.0	·	·	·
N#C/C(=C/c1ccc(N2CCCCC2)o1)C(=O)Nc1ccc2ccccc2c1	1.09	5.4	-14.6	112.9	95.7	18.0	·	·	·
CC(=O)Nc1nc2ccc(C(=O)NC3CCCCC3)cc2s1	1.3	6.7	2.0	98.2	96.1	-2.8	·	·	·
SMILES	NF-kB expr up	STAT3 blocker	STAT1 inh	STAT1 activator	STAT3 act	APP 5'UTR act	STAT1 activ conf	NFkB act STAT1ct	STAT3 act 2
Cc1ccc2nc(NC(=O)c3ccc(OCC4CCCO4)cc3)sc2c1 (stereo unspecified)	1.34	3.8	-62.1	158.4*	95.7	37.0	147.5*	115.8	90.5
Cc1c(=O)n(OCc2cccc(F)c2)c2ccccc2[n+]1[O-]	3.03	15.6	2.9	97.4	90.2	-1.9	·	·	·
COC(=O)c1ccc(-n2c(C)cc(C(=O)CSc3ccc(NC(C)=O)cc3)c2C)cc1	0.92	-2.4	-0.7	100.7	104.3	-4.8	·	·	·
CC1(C)CC(=O)C(C=NCCN2CCNCC2)=C(O)C1	1.09	-8.5	-3.7	102.0	108.2	-18.9	·	·	·
Cc1cccnc1Nc1nc(-c2ccccn2)cs1	7.53*	-2.4	-155.8	256.5*	102.0	-92.6	260.6*	168.5*	108.8
C#Cc1ccc([C@@H]2C=C(C(=O)N3CCN(Cc4ccc5c(c4)OCO5)CC3)O[C@H](OCC)[C@H]2CCCO)cc1	0.7	·	9.0	93.0	·	1.5	·	·	·
COC(=O)CSc1nc2ccc(C)cc2cc1C#N	11.3*	19.3	-60.9	153.1*	88.4	118.7	275.1*	152.5*	107.6
CCCN(CC1CC1)C(=O)CCc1nnc(C(OC)c2ccccc2)o1 (stereo unspecified)	1.54	-2.1	-5.0	103.0	105.7	3.1	·	·	·
CCc1ccc(C(=O)COC(=O)c2cncc(Br)c2)cc1	1.18	3.5	11.4	88.8	99.1	-21.9	·	·	·
Cc1cc2c(ncn2Cc2ccccc2)c(N)c1C	1.24	-4.6	-4.2	102.5	110.0	-3.4	·	·	·
CC(=O)Nc1ccc(NC(=O)/C=C/c2ccccc2)cc1	1.03	24.3	-14.0	112.1	87.3	32.3	·	·	·
CSc1ccccc1NC(=O)c1cc(CC(C)C)on1	2.3	-7.1	-10.9	111.1	105.9	35.9	·	·	·
Cc1nn(Cc2ccccc2Cl)c(Cl)c1C(=O)NCCc1ccccc1	3.49*	-5.3	-81.9	172.8*	104.8	·	193.3*	119.9	140.9*

Compound activity as filed in PubChem BioAssay.
